Key:
MS2 coat protein [1] = assay: apparent Kd, MS2 coat protein; higher = weaker binding; RNA-MaP array
How it was run: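 Fluorescently labeled MS2 coat protein, from 1.5 nM to 3 μM, was incubated at room temperature with designed RNAs transcribed on an Illumina sequencing chip from sequenced DNA templates. Times ran from 0.8–1.5 h at the lowest concentrations to 10–20 min at the highest, in Tris-HCl pH 7.5 buffer with KCl, MgCl2, BSA, DTT, tRNA and Tween20, with or without input ligand. Each apparent Kd is the median of per-cluster binding-curve fits, and designs with fewer than 10 measured clusters were excluded.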

MS2 coat protein [2] = assay: apparent Kd, MS2 coat protein; higher = weaker binding; RNA-MaP array; FMN 200 µM where present
How it was run: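 Green signal was scaled to red-channel RNA signal and control-cluster median Fmax, and the apparent Kd was taken as the median of filtered per-cluster binding-curve fits. The binding series used SNAP-549-labelled MS2 coat protein from 0.7 or 1.5 nM, doubling to 3 µM, on designs transcribed by stalled E. coli RNA polymerase on Illumina sequencing-chip clusters. Each series ran without and then with constant ligand in 100 mM Tris-HCl pH 7.5, 80 mM KCl, 4 mM MgCl2, BSA, DTT, yeast tRNA and Tween-20.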

[3] = designed as: OFF switch for flavin mononucleotide, no ligand
[4] = ligand present: flavin mononucleotide, designed as: OFF switch for flavin mononucleotide
[5] = designed as: ON switch for flavin mononucleotide, no ligand
[6] = ligand present: flavin mononucleotide, designed as: ON switch for flavin mononucleotide

UUAGUGAUACUAGGAUAUAGGUAAGACUCUUAACUAGAAGGAGUAGGGACGAAUACAUGAGGAUCACCCAUGUGAUUCUGGUUG
apparent Kd (MS2 coat protein [1]; [3]): 21.6 nM | apparent Kd (MS2 coat protein [1]; [4]): 26.3 nM

GAUCUCCGCGAGAAGGCUGAGCGGUCACUAGCCAGAGGAUAUCGUCACGCGCAGGGAAAACAUGAGGAUCACCCAUGUGUAAGU
apparent Kd (MS2 coat protein [1]; [3]): 10.7 nM | apparent Kd (MS2 coat protein [1]; [4]): 10.6 nM

UCGGUUUGUGCAGGAUAUGCUUACACCCUAGAGGCAGAAGGGCAUAUCACAUGAGGAUCACCCAUGUACAAUCGUCCAAGGGCA
apparent Kd (MS2 coat protein [1]; [5]): 29.8 nM | apparent Kd (MS2 coat protein [1]; [6]): 23.4 nM

ACAUGAGGAUCACCCAUGUAAACAAGGUUGGAGACCCGCAAUGAGGAUAUCAUAAAGAAACCCAAUGAGAAGGCAUGAUCACAA
apparent Kd (MS2 coat protein [1]; [5]): 22.3 nM | apparent Kd (MS2 coat protein [1]; [6]): 17.2 nM

CGUAUACAUGAGGAUCACCCAUGUACUCCCGUGUAAGGCGAGAAGGAUAUGUUCCCGGCUACUUAACAGAAGGUCUUGGCGCUU
apparent Kd (MS2 coat protein [1]; [3]): 14.9 nM | apparent Kd (MS2 coat protein [1]; [4]): 11.2 nM

CCCAGGAUUCAAGGAUAUCGCAAUGAACAUGAGGAUCACCCAUGUUUCUACCCCUCAGCGCACGGCGAGAAGGUGACUUUAGCG
apparent Kd (MS2 coat protein [1]; [3]): 12.8 nM | apparent Kd (MS2 coat protein [1]; [4]): 12.3 nM

CCGAUAAUCAAACAUGAGGAUCACCCAUGUUCUGGACGGUUCGAGGAUAUGGCACAAGGUAUCUUCCAGAAGGCGAGCCGGUGA
apparent Kd (MS2 coat protein [1]; [5]): 8.04 nM | apparent Kd (MS2 coat protein [1]; [6]): 5.98 nM

AUGUUCGUAAAGAAGGAUCAGGUGAUAUAUGUCAACAUGAGGAUCACCCAUGUGCGGGACGUAAGAUAGGAUAUUUGAGAUCAU
apparent Kd (MS2 coat protein [1]; [3]): 14.3 nM | apparent Kd (MS2 coat protein [1]; [4]): 10.8 nM

AUAACACAUGAGGAUCACCCAUGUAAGGAUAUAGUAGCAAUGGAAAGAAAUCUAUCCUCUAGAAGGUACACGGC
apparent Kd (MS2 coat protein [1]; [3]): 18.5 nM | apparent Kd (MS2 coat protein [1]; [4]): 15.3 nM

GCAUAGUAAAAUGAUACCAGAGUCAAAACAGACAUGAGGAUCACCCAUGUGCAUAUACAACUCCCUUGGCAGCAUUAAAACGGGA
apparent Kd (MS2 coat protein [1]; designed as: ON switch for theophylline, no ligand): 17.1 nM | apparent Kd (MS2 coat protein [1]; ligand present: theophylline, designed as: ON switch for theophylline): 13 nM

GUACUUGUGCAGAAGGGCAUUGAUUUAGGUUGUUAGGUUGAUCAGAUAUGCAGGAUAUGCUAUACAUGAGGAUCACCCAUGUUC
apparent Kd (MS2 coat protein [2]; [5]): 92 nM | apparent Kd (MS2 coat protein [2]; [6]): 11.7 nM

CCGAUGGUAUACUAGGAUAUGGGCGCCCUUACAUGAGGAUCACCCAUGUUUACACAAAUCCGCGGCCAGAAGGAGUUCAUGGGAG
apparent Kd (MS2 coat protein [2]; [5]): 184 nM | apparent Kd (MS2 coat protein [2]; [6]): 133 nM

CGUCCACAUGAGGAUCACCCAUGUGAGGAUAUCGAUGUCCCAGGGCGGGUGCGGGACUCGAGAAGGCACUAGGU
apparent Kd (MS2 coat protein [2]; [3]): 32.7 nM | apparent Kd (MS2 coat protein [2]; [4]): 93.6 nM

UCCUUGUCCUGAGGAUAUCCGUGGUUCCCGAAAGGAGAAGGCAGGACAUGAGGAUCACCCAUGUACCCAGAAAACGUGCAGAGU
apparent Kd (MS2 coat protein [2]; [3]): 163 nM | apparent Kd (MS2 coat protein [2]; [4]): 273 nM

UCAUUUCUGAAAGGAUAUUAAUUCAUGACGAUACAUGAGGAUCACCCAUGUUAAGAAGGUUCAAAUACAAAUAAUGCAUUGUUC
apparent Kd (MS2 coat protein [2]; [3]): 13.2 nM | apparent Kd (MS2 coat protein [2]; [4]): 11.1 nM

UUCAGGGAUCAAGGAUAUCUAUAUUCAUGAGGACAUGAGGAUCACCCAUGUUGAUUACCCAUGAGGGAGAAGGUGAACAUGAGG
apparent Kd (MS2 coat protein [2]; [5]): 44.2 nM | apparent Kd (MS2 coat protein [2]; [6]): 18.7 nM

AAGUAGGUAGGAUAUACAUGGAUAUACAUUCAUGUGGACCUACAUGAGGAUCACCCAUGUAGAAGGACCUAUAA
apparent Kd (MS2 coat protein [2]; [3]): 40.4 nM | apparent Kd (MS2 coat protein [2]; [4]): 58 nM

AAAAAACAUGAGGAUCACCCAUGUUAGGAUAUCCUGCAGAAAAAAAAAAAAAACUGCAGGAGAAGGAGCAAGGA
apparent Kd (MS2 coat protein [2]; [3]): 90 nM | apparent Kd (MS2 coat protein [2]; [4]): 104 nM

GGGUACAUCGGAGGAUAUCAUGUAAAUACAUGAGGAUCACCCAUGUCGAUGGAGACAUCGGAGAUAGAGAAGGCCGAUGUACCG
apparent Kd (MS2 coat protein [2]; [5]): 476 nM | apparent Kd (MS2 coat protein [2]; [6]): 11 nM

GCCAGGAUGUAAGGAUAUGCUGAGGAAUACUCAGCAGAAGGUACAUGAGGAUCACCCAUGUAAUCCAAUAAUAAAUAACCUGGC
apparent Kd (MS2 coat protein [2]; [3]): 11.3 nM | apparent Kd (MS2 coat protein [2]; [4]): 23.4 nM

CAGAUCGGCUAGGAUAUCCAUGGUAUGUUACGAGGAGAAGGAGUCACAUGAGGAUCACCCAUGUCUCAUACUGA
apparent Kd (MS2 coat protein [2]; [3]): 24.7 nM | apparent Kd (MS2 coat protein [2]; [4]): 31.8 nM

CAGGUAGACUGAGGAUAUACAAGACUUAGUCUAUCUAGGUCAUUAACCACAUGAGGAUCACCCAUGUAGAAGGCAGUCUGCCUG
apparent Kd (MS2 coat protein [2]; [3]): 17.7 nM | apparent Kd (MS2 coat protein [2]; [4]): 23.9 nM

AUACCACGAGGAUAUCGUCUAUUUUACAUGAGGAUCACCCAUGUUAUCUUUGUAAUGUUUCGAGAAGGCGUGUUUU
apparent Kd (MS2 coat protein [2]; [3]): 34.2 nM | apparent Kd (MS2 coat protein [2]; [4]): 23.9 nM

Reference: the EternaBench riboswitch data
